An excerpt weighted towards active compounds, which were near 1.7% of everything screened.
PP1 counter – counter-screen for PP5 inhibitors: inhibitors of human PP1-alpha; inhibition, % at 6.7 µM; 320,000 tested, 0.9% active; P62136; purified PP1alpha, OMFP fluorescence;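 active = inhibition above the mean inhibition of all tested compounds plus 3 SD, computed separately for each screening campaign, cut at about 15% in these data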
PP5 inh – inhibitors of human protein phosphatase 5 (PP5). P53041. purified PP5c, OMFP substrate fluorescence. inhibition, % at 6.7 µM. 320,000 tested, 0.18% active. AID 1987;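 active = inhibition above the campaign's mean inhibition across all tested compounds plus 3 SD, cut at about 9.5% in these data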;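 also: 0% = DMSO only and 100% = 100 µM cantharidin control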
T cell modulator – T cell immune modulation candidate; 2C CD8+ T cell-vesicle binding, flow cytometry; hits give low values; response (vesicle binding), % at 7 µM; 330,000 tested, 0.068% active; AID 2052;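 active = response, share of CD8 T cells binding vesicles, and their 90th percentile fluorescence all below set limits, cut at about 80% in these data, passing the limit was not always enough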;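 also: values below 100% mean blocked vesicle binding to the CD8+ T cells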
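System: murine 2C transgenic CD8+ T lymphocytes; also added: QL9-loaded Drosophila micro-vesicles; times: binding 1.5 h at 37 °C; measured by: flow cytometry, PE anti-B7-1 (FL2) versus Alexa647 anti-CD8 (FL8), PFA-fixed; control set: Peptide-free naked vesicles (low) and QL9 vesicles with 0.7% DMSO vehicle (high)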
m5-HT2A agonist – mouse HTR2A agonism via beta-arrestin recruitment | P35363 | CHO-K1 mHTR2A beta-arrestin complementation, luminescence; percent of 30 µM serotonin response | activation, % at 7.6 µM | 360,000 tested, 0.66% active;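 active = activation above a run cutoff, the mean activation of all tested compounds plus 3 SD, cut at about 14% in these data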;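 also: 0% = plate median of compound wells and 100% = 30 µM serotonin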
Target sequence (P35363 whole entry, looked up): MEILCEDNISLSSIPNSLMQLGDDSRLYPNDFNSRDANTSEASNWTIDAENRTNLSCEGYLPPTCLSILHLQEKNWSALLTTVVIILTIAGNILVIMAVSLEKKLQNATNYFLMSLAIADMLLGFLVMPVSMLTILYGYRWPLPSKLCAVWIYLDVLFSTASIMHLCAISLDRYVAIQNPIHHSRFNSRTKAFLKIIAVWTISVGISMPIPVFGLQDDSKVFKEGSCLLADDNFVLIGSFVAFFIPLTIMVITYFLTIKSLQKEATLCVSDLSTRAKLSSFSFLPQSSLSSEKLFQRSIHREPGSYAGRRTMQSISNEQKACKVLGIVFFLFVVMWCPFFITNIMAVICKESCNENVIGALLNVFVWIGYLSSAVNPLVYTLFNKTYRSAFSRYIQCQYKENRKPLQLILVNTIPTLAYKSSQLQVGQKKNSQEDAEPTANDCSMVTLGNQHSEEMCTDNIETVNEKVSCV
GASC-1 inh – blocks human GASC-1 demethylase activity; 330,000 tested, 0.069% active; GST-JMJD2C(1-420) H3K9me3 demethylation, DELFIA europium; inhibition, % at 2.35 µM; AID 2099;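 active = more than half of a compound's replicate wells show inhibition beyond 50%, single wells judged on their own value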;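 also: signal counts dimethyl H3K9 product captured on neutravidin plate; 0% = median of DMSO wells and 100% = 0.3 times that DMSO median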
OPRM1 ag – activates human mu opioid receptor in HTR2A counterscreen. shares compounds with m5-HT2A agonist. U2OS OPRM1 beta-arrestin PathHunter, luminescence; DMSO 0%, DAMGO 9.3 µM 100%. activation, % at 9.3 µM. 2,300 tested, 5.3% active;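 active = mean activation above the mean of DMSO-only wells plus 3 SD, cut at about 0.5% in these data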
HTR2A ag conf – mouse HTR2A agonism confirmed; 2,300 tested, 19% active; CHO-K1 PathHunter beta-arrestin recruitment, luminescence; DMSO 0%, 30 µM serotonin 100%; shares compounds with m5-HT2A agonist; activation, % at 7.6 µM;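 active = mean activation across triplicates above the hit threshold derived in the original primary screen, cut at about 15% in these data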
Numbers without * were called inactive; i = inactive; / = not tested or not shown.

SMILES | PP1 counter | PP5 inh | T cell modulator | m5-HT2A agonist | GASC-1 inh | OPRM1 ag | HTR2A ag conf
COc1ccc(OC)c(S(=O)(=O)ON2C(=O)c3ccccc3C2=O)c1 | -3 | 0 | i | 2 | 1 | / | /
Cc1ccc(C(C)C)c(OCC(=O)OCC(=O)NC2CC2)c1 | / | / | 688 | 26* | -3 | 0 | -1
CC1CCCCC12NC(=O)N(CC(=O)NCCc1ccc(S(N)(=O)=O)cc1)C2=O (configuration not stated) | 8 | -1 | 107 | -4 | 3 | / | /
CN(C(=O)Cn1nc(C(=O)O)c2ccccc2c1=O)C1(C#N)CCCCC1 | -3 | 0 | 293 | 19* | -5 | 0 | 9
CC(=O)C1=C(C)NC(=O)NC1c1ccc(Cl)cc1 (configuration not stated) | -2 | -1 | i | 17* | -10 | -1 | -3
CC(C)(C)S(=O)N1Cc2cc(C(=O)NCc3ccc4c(c3)OCO4)nc(-c3cccc(-c4ccccc4)c3)c2[C@@H]1CCO (some centres not stated) | / | / | / | -1 | / | / | /
Cc1cc(NS(=O)(=O)c2ccc(NC(=O)Cc3cccs3)cc2)no1 | -4 | 2 | / | 9 | -6 | / | /
COc1ccc(-n2c(SCC(=O)Nc3cc(C)on3)nc3c(c2=O)SCC3)cc1OC | -1 | 1 | 249 | 23* | -16 | -1 | -4
O=C(Cc1ccc(NC(=O)C2CCCN(C(=O)C3CC3)C2)cc1)Nc1cccc(C(=O)N2CCCC2)c1 (configuration not stated) | / | / | / | 15* | / | -1 | -4
O=C(Nc1ccc(Br)cc1)NC1CCCCCCC1 | 3 | 1 | i | -9 | -20 | / | /
COc1ccc(-c2ccc(-c3nc4c(c(=O)[nH]c(=O)n4Cc4ccccc4)n3C)o2)c([N+](=O)[O-])c1 | -2 | 0 | 209 | -2 | 4 | / | /
O=C(Nc1ccccc1F)c1ccc(CN2CCN(c3ccccc3)CC2)cc1 | 1 | -3 | 183 | 20* | 29 | 0.8* | 95*
CN(Cc1ccco1)S(=O)(=O)c1nnc(NC(=O)c2ccccc2Cl)s1 | 2 | 2 | 576 | 18* | 1 | -1 | -4
Nc1c(S(=O)(=O)c2cccs2)c2nc3ccccc3nc2n1CCc1ccccc1 | 4 | 4 | 332 | / | 1 | / | /
CCc1nnc(NS(=O)(=O)c2ccc(NC(=O)CCC(=O)O)cc2)s1 | -4 | -2 | 338 | 15* | -2 | -1 | -4
O=[N+]([O-])c1ccc(O)c(Nc2c([N+](=O)[O-])ccc3nonc23)c1 | -1 | 3 | 212 | 3 | -5 | / | /
CCOC(=O)c1csc(N/N=C2\CCCc3ccccc32)n1 | 3 | 3 | 292 | 5 | 24 | / | /
CCOC(=O)c1c(C)[nH]c(C(=O)OCC(=O)NCc2ccccc2)c1C | / | / | 731 | -2 | -5 | / | /
COc1ccccc1/C=C/C=N/NC(=O)c1ccc2nc[nH]c2c1 | -3 | 0 | 95 | / | 0 | / | /
CCc1ccc(C2NC(=S)NC3=C2C(=O)N(c2ccccc2OC)C(c2ccc(CC)cc2)N3)cc1 (configuration not stated) | 12 | 4 | 555 | 37* | -4 | 0 | 6
Cc1nnsc1C(=O)N1CCCC1(C)C(=O)O (configuration not stated) | / | / | / | 27* | / | -1 | 1
Cc1ccc(C)c(NC(=O)CSc2nc(N)c(NC(=O)c3cccs3)c(=O)[nH]2)c1 | / | / | / | 3 | / | / | /
C=C1CCN(c2ccc(C(=O)NCCC)cc2[N+](=O)[O-])CC1 | -1 | 3 | 642 | -5 | -10 | / | /
CC(C)C(=O)Nc1cccc(-c2nc3ncccc3o2)c1 | -4 | -1 | 200 | 26* | -1 | -1 | 3
C=C[C@](C)(CC[C@@]1(C)C(C)CC(OC2OC(C)C(OC3OC(COC(C)=O)C(O)C(O)C3O)C(O)C2O)[C@@]2(C)C(C)=CCCC12)OC1OC(C)C(O[C@@H]2O[C@@H](C)C(O)C(O)[C@H]2O)C(O)C1O (some centres not stated) | / | / | 0 | 5 | 17 | / | /
SMILES | PP1 counter | PP5 inh | T cell modulator | m5-HT2A agonist | GASC-1 inh | OPRM1 ag | HTR2A ag conf
COc1ccc(-c2cnc3c(NC=O)cc(-c4ccccc4OC)cn23)cc1OC | / | / | / | 2 | / | / | /
Cc1nnc(SCC(=O)N(C)c2c(N)n(Cc3ccccc3)c(=O)[nH]c2=O)n1Cc1ccccc1 | 6 | 3 | 302 | 29* | 9 | -1 | -4
Cn1c(N2CCOCC2)c(/C=N/OC(=O)c2ccc(F)cc2)c2ccccc21 | -1 | 1 | 328 | -2 | -6 | / | /
CCOc1ccc(NC(=S)Nc2ccc(OCC)cc2)cc1 | -3 | -1 | 208 | 2 | 5 | / | /
Cc1ccc(-n2c(SCC(=O)c3c(N)n(C4CC4)c(=O)[nH]c3=O)nnc2N2CCOCC2)cc1 | / | / | / | -2 | / | / | /
CN(C(=O)c1cccc(NC(=O)Cc2ccc(NC(=O)C3CCCN(C(=O)CCc4ccccc4)C3)cc2)c1)C1CC1 (configuration not stated) | / | / | / | 16* | / | 1.1* | -1
NS(=O)(=O)c1ccc(NC(=O)COC(=O)COc2ccc(Cl)cc2)cc1 | -3 | 1 | 168 | 3 | 4 | / | /
CCCS(=O)(=O)NC(=O)C1(C)CCCN(C(=O)c2ccccc2C(F)(F)F)C1 (configuration not stated) | / | / | / | 20* | / | 0 | 3
Cc1cc(CNC(=O)COc2ccccc2)c2ccccc2n1 | / | / | / | 16* | -1 | 0 | -4
C=CCn1c(SCC(=O)NCC(=O)OCC)nnc1-c1cccc(OC)c1 | 1 | 1 | 224 | 20* | 6 | -1 | -3
Cc1cc(-c2ccccc2)c2c(n1)sc1c(O)cc(=O)[nH]c12 | -3 | -1 | 345 | / | -10 | / | /
CSc1ccc(NC(=O)N2CCN(c3nc4ccccc4s3)CC2)cc1 | -3 | 7 | 314 | 18* | 1 | 0.5* | 1
Cc1ccc(O)c(NC(=O)c2cc3nc4c(c(C(F)(F)F)n3n2)CCc2ccccc2-4)c1 | -2 | -1 | 157 | 16* | 19 | 0 | 9
C[C@H](NC(=O)c1nc[nH]c1C(=O)N[C@@H](CCCCNC(=O)OC(C)(C)C)C(=O)OC(C)(C)C)C(=O)OCc1ccccc1 | 11 | 9 | 188 | 14 | 3 | / | /
CC1CCCN(c2ccc(C(=O)Nc3ccc4c(c3)OCO4)cc2[N+](=O)[O-])C1 (configuration not stated) | 4 | 6 | 220 | 38* | 30 | -1 | 9
O=C(Cc1cccs1)NNC(=S)NCc1ccco1 | -3 | -1 | 369 | 15* | -5 | -1 | -3
CC(C)CN(CCCNC(=O)CC1Oc2ccccc2NC1=O)CC(C)C (configuration not stated) | -1 | 3 | 285 | 2 | 0 | / | /
Cc1cccc(NC(=O)Cn2c(=O)n(Cc3ccco3)c(=N)c3c4c(sc32)COC(C)(C)C4)c1 | -1 | 0 | 310 | -6 | 0 | / | /
COc1cc(-c2ccc3sc(-c4ccsc4)c(C#CCO)c3c2)cc(OC)c1OC | 0 | -1 | 170 | 18* | -2 | 0 | 3
O=C(NCc1ccccc1)C1=C[C@@H](c2csc3ccccc23)C[C@@H](OCc2ccc(CO)cc2)O1 | 7 | 0 | 440 | -6 | 1 | / | /
CC(C)=CC(=O)N1CC[C@@H](N2CCN(c3ccccc3F)CC2)[C@H](O)C1 | -3 | -1 | 148 | 17* | 1 | 0 | 43*

Screens: PubChem, several laboratories
